Shown are actives, neighbours in structure and some others; about 9.4% of the full set was active somewhere.
T cruzi repl = inhibitors of intracellular T. cruzi growth, primary screen, luminescence, NIH3T3 host cells | T. cruzi beta-gal in NIH3T3, 90 h | inhibition, % (no concentration beside the values) | 300,000 tested, 1.4% active | AID 1885, 2009;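 active means mean inhibition across valid replicates above about 55%, limit read from the data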;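 further: signal also drops with host cell toxicity which is not excluded here; 0% = plate median of DMSO wells and 100% = zero luminescence signal; higher percent means less beta-gal luminescence so fewer parasites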
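System – NIH/3T3 host cells with β-galactosidase reporter T. cruzi · Doses – single 50 nL compound addition per well in DMSO · Reagent – 5000 T. cruzi trypomastigotes/well · Medium – Low-serum DMEM with 2% FBS · Timing – ≥90 h infection period, 3 h prior cell attachment · Evaluation – parasite load inhibition, % · Technique – GalScreen luminescence, 60 min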
Beta apoptosis = inhibitors of cytokine-induced beta cell apoptosis, primary screen, luminescence. AID 435005, 2010. 300,000 tested, 0.8% active. INS-1E cytokine-induced death, ATP luminescence, 48 h; percent of positive-control rescue, neutral wells zero. protection from apoptosis, % (concentration not given with the values);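 active means Every replicate reaches about 75%, or at least half do and their mean reaches it too, limit read from the data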;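 further: 0% = cytokine-treated negative control wells and 100% = positive control rescue; higher means more ATP so stronger rescue from cytokine killing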
CSC inhib = cancer stem cell viability inhibitors, primary screen, luminescence. cancer stem cell-like cells viability. AID 2717, 2010. 300,000 tested, 1.1% active. inhibition, % at 7.5 µM; in the data active means inhibition above about 75%; tested in HMLE shEcad cells
L major viab = Leishmania major promastigote growth inhibition, primary screen; Leishmania major promastigotes, resazurin fluorescence viability; inhibition, % at 10 µM; 200,000 tested, 9% active; in the data active means inhibition above about 50%;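 further: promastigotes grown with compound for 44 hours at 28 °C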
SKKanGAS inh = S. pyogenes SKKanGAS growth inhibitors in kanamycin, primary screen, streptokinase expression inhibitor project, SKKanGAS strain, BacTiter-Glo luminescence. 6 h. inhibition, % at 7.5 µM. 300,000 tested, 1.3% active;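 active means mean replicate score, as percent of positive control median, at least 50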;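 further: strain carries kanamycin resistance gene driven by streptokinase promoter and grows in 40 µg/ml kanamycin; loss of luminescence reflects streptokinase promoter inhibition or plain growth inhibition; 0% = median of DMSO wells and 100% = positive control at its reference dose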
Mdm2-MdmX inh = inhibitors of human Mdm2-MdmX association, primary screen, cell-based, luminescence, split luciferase, SaOS-2, uHTS | Protein Mdm4 (Homo sapiens) + E3 ubiquitin-protein ligase Mdm2 (Homo sapiens), … | SaOS-2 split-luciferase Mdm2/MdmX complementation | inhibition, % at 8 µM | 330,000 tested, 3% active | AID 485346, 2010;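 active means inhibition of at least 50% at 8 µM in the primary screen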
The depositor's hits bear a star; ? = inconclusive; . = no result shown.

SMILES	T cruzi repl	Beta apoptosis	CSC inhib	L major viab	SKKanGAS inh	Mdm2-MdmX inh
Cc1cccc[n+]1CC(=O)/C=C1\N(C)c2ccccc2C1(C)C	10	14	31	84*	1	-1
Cc1ccc(NC(=O)c2cccs2)cc1S(=O)(=O)Nc1cccc(Cl)c1	12	3	29	51*	42	27
O=c1cc(NS(=O)(=O)c2ccccc2)nc(SCc2ccccc2Cl)[nH]1	?	.	7	0	10	15
O=C(NN1C(=O)C2CC=C(Cl)CC2C1=O)c1ccncc1 (stereo not given)	-1	1	17	3	-10	13
CC(=O)Nc1ccc(S(=O)(=O)N(C)CC(=O)OCC(=O)c2ccc3c(c2)NC(=O)CO3)cc1	.	-3	10	.	.	1
Cc1ccc2[nH]c(=O)c(CN(Cc3ccco3)C(=O)CN3CCCC(C)C3)cc2c1 (stereo not given)	6	1	-6	3	-2	10
O=C(/C=C/c1ccc(F)cc1)NC(=S)NNC(=O)[C@H]1C[C@@H]1c1ccccc1	-42	7	-5	.	85*	-8
CC1CN(S(=O)(=O)c2cccc(C(=O)OCc3cc(=O)oc4cc(O)ccc34)c2)CC(C)O1 (stereo not given)	1	1	15	96*	12	-9
COc1ccc(/C=C2\SC(=S)N(CCC(=O)NC3C=CS(=O)(=O)C3)C2=O)cc1 (stereo not given)	-35	-12	2	.	-1	29
C=CCn1c(SCC(=O)Nc2ccc(Br)cc2)nc(O)c(CC)c1=O	-1	-8	-3	.	5	-34
C/C=C/c1ccc(OCCCNC(C)CC)c(OC)c1 (stereo not given)	3	-7	9	-3	-2	0
C/C(=N\OC(=O)NC(C)C)c1sc(-c2ccccc2)nc1C	24	5	-8	2	-4	-19
CC1CCN(C(=O)CCc2ccc(Oc3cc([N+](=O)[O-])cc([N+](=O)[O-])c3)cc2)CC1	46	2	50	99*	5	-11
CCN1CCN(c2ccc(S(=O)(=O)N3CCCCC3)cc2NC(=O)c2ccc(C)o2)CC1	55*	8	-13	.	3	32
CC(C)=CCC/C(C)=C/CNC(=O)C[C@H]1C[C@H](C(=O)N2CCOCC2)[C@@]2(CCC3CCCC3)c3[nH]c4cc(-c5ccco5)ccc4c3CCN2C1=O	.	.	.	.	.	30
COc1cc(/C=N/NC(=O)c2cccc(N3CCCC3=O)c2)ccc1O	-14	-1	12	.	0	15
CSc1ccc(S(=O)(=O)Nc2c(C)n(C)n(-c3ccccc3)c2=O)cc1	-9	-11	-12	.	7	28
Cn1c(SCc2ccccc2Cl)nc2c1c(=O)[nH]c(=O)n2C	3	-6	-5	.	3	39
Cc1ccc(CNC(=O)C2CCC(CNc3nc(=S)[nH]c4ccccc34)CC2)cc1 (stereo not given)	20	54	34	-4	5	23
CCOCCCNc1ncnc2c1[nH]c1ccccc12	9	78*	-5	44	0	25
Cc1ccccc1OCCOCCN1CCCCCC1	52	2	22	99*	9	24
COc1ccc(-c2cc(C(=O)N/N=C/c3cccnc3)c3cc(C)cc(C)c3n2)cc1	26	11	59	.	26	49
Cc1cccc(C(=O)NNC(=O)c2c(O)c3ccccc3n(C)c2=O)c1	9	-4	1	.	88*	45
Cc1ccc2nc(SC(C(=O)c3ccccc3)c3ccccc3)nc(C)c2c1 (stereo not given)	28	-4	17	92*	7	-13
COc1ccc2nc(N3C(=O)/C(=C/c4ccc(Cl)cc4)NC3=S)sc2c1	.	.	.	60*	.	.
SMILES	T cruzi repl	Beta apoptosis	CSC inhib	L major viab	SKKanGAS inh	Mdm2-MdmX inh
N#CCCN(Cc1ccccc1)C(=S)Nc1ccccc1	-9	-2	11	52*	-2	3
CCCc1cc(C(N)=O)c(NC(=O)c2cc(C)on2)s1	13	-14	-13	55*	3	5
COc1ccc(-c2cc(C(F)(F)F)nc(S(=O)(=O)CCCC(=O)Nc3cccnc3Cl)n2)cc1OC	.	.	.	82*	.	.
O=C(OCC(=O)N1CCN(S(=O)(=O)c2ccc(Cl)cc2)CC1)c1ccc([N+](=O)[O-])o1	0	-8	-6	57*	-4	26
COc1ccc(CCNCC(O)COc2ccc(Cl)cc2)cc1OC (stereo not given)	48	-13	-4	.	-24	29
NC(=O)CCCn1c(C(=O)c2ccc(Cl)cc2)c2ccc([N+](=O)[O-])cc2[n+]1[O-]	37	39	4	.	23	23
COC(=O)C1=C(C)N(c2cc(C)cc(C)c2)/C(=C/c2ccco2)C1=O	32	14	-1	48	-8	-14
C=CCc1cc(C)ccc1OCCOCCn1ccnc1	32	0	22	97*	-8	8
Cc1cccc(-n2c(C)cc(/C=N/NC(=O)c3cccc([N+](=O)[O-])c3C)c2C)c1	23	10	0	64*	0	18
O=[N+]([O-])c1ccc(S(=O)(=O)NCCS(=O)(=O)N2CCN(c3ccccc3)CC2)cc1	56*	1	-6	.	2	-5
COc1ccc(CN2CCN(C3CCOCC3)CC2CCO)c(C)c1C (stereo not given)	-3	-8	-9	81*	1	12
Cc1nnc(SCC(=O)c2ccc([N+](=O)[O-])cc2)s1	4	4	4	5	-6	10
O=C(NC(=O)c1csnn1)Nc1ccccc1Cl	-9	-4	2	.	20	-35
CCOc1cccc(C2/C(=C(/O)c3ccc4c(c3)CC(C)O4)C(=O)C(=O)N2Cc2ccncc2)c1 (stereo not given)	-5	0	-5	.	2	-5
CCN1CCC(CNCc2cn(-c3ccc(OC)cc3)nc2-c2ccccc2Cl)C1 (stereo not given)	21	4	8	101*	-2	15
Cc1cc(C)cc(N(C(=O)CNS(=O)(=O)c2ccccc2)C(C(=O)NCc2ccccc2)c2ccc(C)o2)c1 (stereo not given)	43	11	1	55*	14	30
O=C(NCc1ccccc1)c1cccc(COc2ccc3c(c2)CCC3)c1	-6	-5	-8	6	-6	-16
Cc1cccc(C(=O)N(c2ccccn2)C(C)c2ccco2)c1 (stereo not given)	0	-7	12	56*	0	10
CCCCC(=O)Nc1cccc(C(=O)N/N=C/c2ccc(OC)cc2OC)c1	-8	0	0	100*	-8	-13
CS(=O)(=O)CCC(C(=O)Nc1ccc2c(c1)OCO2)N1Cc2ccccc2C1=O (stereo not given)	-2	-2	9	.	1	12
COc1ccc(NC(=S)N(Cc2cccnc2)Cc2ccco2)cc1	53	-11	-22	91*	-3	-17

From PubChem BioAssay
